Screens (PubChem)
Shown are actives, neighbours in structure and some others; about 2.3% of the full set was active somewhere.
TbMetRS inhib: T. brucei MetRS inhibitors, primary screen, biochemical, luminescence; methionyl-tRNA synthetase (Trypanosoma brucei brucei); purified T. brucei MetRS, ATP depletion, Kinase-Glo luminescence; inhibition, % at 11.9 µM; 360,000 tested, 0.4% active; AID 624268, 2012;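 active means inhibition above a per-plate cutoff of the control wells' mean inhibition plus 3 SD, cut at about 5.5% in these data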
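Measured by: Kinase-Glo luciferase luminescence reporting remaining unconsumed ATP. Material: purified T. brucei MetRS enzyme. Doses: 11.9 µM compound single dose, 0.9% DMSO. Medium: HEPES buffer containing pyrophosphatase, BSA, spermine, DTT. Times: 15 min preincubation, 2 h reaction, all 25 °C. Reagent: methionine, ATP and bulk E. coli tRNA.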
PLCb3 inh: human PLC-beta3 inhibitors, primary screen, biochemical, fluorescence; 1-phosphatidylinositol 4,5-bisphosphate phosphodiesterase beta-3 (Homo sapiens), Q01970; Purified PLC-beta3, fluorogenic substrate; inhibition, % at 12.2 µM; 370,000 tested, 0.18% active; in the data active means inhibition above about 11%
ADAM10 inh: human ADAM10 inhibitors, primary screen, biochemical, QFRET, HTS. 370,000 tested, 0.62% active. AID 720582, 2013. recombinant ADAM10, EDANS/DABCYL FRET peptide cleavage, 3 h. inhibition, % at 7 µM. Disintegrin and metalloproteinase domain-containing protein 10 (Homo sapiens), O14672;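 active means inhibition above a per-campaign cutoff equal to the mean of compounds falling between control-based bounds plus 3 SD, cut at about 20% in these data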
Target sequence (O14672 214-748 limits assumed): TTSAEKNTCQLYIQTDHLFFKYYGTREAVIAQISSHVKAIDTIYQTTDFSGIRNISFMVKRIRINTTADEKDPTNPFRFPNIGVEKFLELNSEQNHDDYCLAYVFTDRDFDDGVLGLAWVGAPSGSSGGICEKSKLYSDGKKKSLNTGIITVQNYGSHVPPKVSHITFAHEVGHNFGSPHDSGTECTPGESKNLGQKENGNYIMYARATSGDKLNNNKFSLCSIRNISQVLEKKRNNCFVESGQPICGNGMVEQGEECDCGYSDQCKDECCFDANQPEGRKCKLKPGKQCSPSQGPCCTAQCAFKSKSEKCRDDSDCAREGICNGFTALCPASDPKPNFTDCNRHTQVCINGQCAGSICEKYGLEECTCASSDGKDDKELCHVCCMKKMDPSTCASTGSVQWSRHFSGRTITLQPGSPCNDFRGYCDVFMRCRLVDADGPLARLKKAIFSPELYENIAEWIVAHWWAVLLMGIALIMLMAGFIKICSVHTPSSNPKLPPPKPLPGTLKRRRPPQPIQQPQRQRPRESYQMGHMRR
ADAM17 inh: ADAM17 inhibitors, primary screen, biochemical, QFRET. 370,000 tested, 0.83% active. recombinant ADAM17, EDANS/DABCYL FRET peptide cleavage. Disintegrin and metalloproteinase domain-containing protein 17 (Homo sapiens), P78536. inhibition, % at 6.95 µM. AID 720648, 2013;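 active means inhibition above the mean of compounds lying between control limits plus 3 SD, set per campaign, cut at about 8.5% in these data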
PLC-gamma1 inh: PLC-gamma1 enzyme inhibitors, primary screen, biochemical, fluorescence, purified enzyme. inhibition, % at 12.2 µM. fluorogenic substrate. AID 720700, 2013. 1-phosphatidylinositol 4,5-bisphosphate phosphodiesterase gamma-1 (Homo sapiens), P19174. 370,000 tested, 0.84% active; in the data active means inhibition above about 9.5%
ADAM10 counter: ADAM10 inhibitors, counter-screen for ADAM17 exosite inhibitor project, biochemical, FRET, human ADAM10. shares compounds with ADAM17 inh. recombinant ADAM10, EDANS/DABCYL FRET peptide cleavage, 3 h. inhibition, % at 6.95 µM. 2,900 tested, 47% active. AID 743256, 2014;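 active means mean inhibition over the triplicate runs exceeds the activity threshold set in the earlier primary screen, cut at about 20% in these data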
ADAM17 confirm: ADAM17 inhibitors, hit retest, confirmation, biochemical, QFRET peptide cleavage. shares compounds with ADAM17 inh. recombinant ADAM17, EDANS/DABCYL QFRET peptide cleavage. inhibition, % at 6.95 µM. 2,900 tested, 65% active. AID 743257, 2014;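 active means mean inhibition across replicates above the hit cutoff set in the primary screen, cut at about 8.5% in these data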
Of the large screens only hits and unclear results are named; the others gave an inactive call (follow-up assays come after a bar, where shown).

O=C(COC(=O)COc1ccc(Br)cc1)NCc1ccc2c(c1)OCO2	none
CCOc1ccc(CCN2C(=S)N([C@@H](Cc3ccc(O)cc3)CN3CCCC3CN3C(=S)NC[C@@H]3Cc3ccc(O)cc3)C[C@@H]2CC(C)C)cc1 (stereo partly specified)	ADAM17 inh 8.9 | ADAM10 counter 26.1 | ADAM17 confirm 16.2
Cn1c(=O)[nH]c(=O)c2c1nc(SCCN1CCOCC1)n2Cc1ccccc1	none
COc1nc(C)nc(C)c1Oc1ccc(Cl)cc1Cl	none
O=C(Cc1ccccc1[N+](=O)[O-])OCN1C(=O)c2ccccc2C1=O	none
Nc1cc(Cl)ccc1C(=O)OCC(=O)NCC1CCCO1 (stereo unspecified)	none
Nc1ccccc1-n1nc2ccc3ccccc3c2n1	none
CCOc1ccc(OCC)c(NC(=O)C2CCN(S(=O)(=O)c3cccnc3)CC2)c1	none
O=C(/C=N/O)NCc1ccncc1	none
CC(C)c1ccc(NC2CCCN(C(=O)c3cccs3)C2)cc1 (stereo unspecified)	none
Clc1ccc(-n2c(SC/C=C/c3ccccc3)nnc2-c2cccnc2)cc1	ADAM17 inh 14.2 | ADAM10 counter inactive | ADAM17 confirm inactive
COC(=O)C1CCN(c2ccc([N+](=O)[O-])cc2)CC1	ADAM17 inh 10 | ADAM10 counter inactive | ADAM17 confirm inactive
CCN(CC)P(=O)(Nc1ccccc1Br)c1ccc(N(C)C)cc1NC(=O)c1ccco1 (stereo unspecified)	none
CCC(C)c1ccc(O)c(NC(=O)c2cncc(Br)c2)c1 (stereo unspecified)	ADAM17 inh 10 | ADAM10 counter inactive | ADAM17 confirm 9.8
C[C@H](CO)N1C[C@H](C)[C@@H](CN(C)Cc2ccc(Oc3ccccc3)cc2)Oc2c(NC(=O)c3ccncc3)cccc2C1=O	ADAM17 inh 12 | ADAM10 counter inactive | ADAM17 confirm inactive
Cc1nn2c(N)c(-c3ccccc3)cnc2c1-c1ccccc1	none
CNc1c(C(=O)O)ccc2c1C(=O)c1ccccc1C2=O	none
C[C@H](NS(=O)(=O)c1ccc(Cl)cc1)C(=O)OCC(=O)NCCc1ccc(S(N)(=O)=O)cc1	none
O=C(Cc1noc2ccccc12)NNC(=S)Nc1ccc(Cl)cc1	ADAM17 inh 12 | ADAM10 counter inactive | ADAM17 confirm inactive
CC(C)n1c(=O)nc(-c2ccccc2)c2cc3c(cc21)OCO3	none
COc1ccc(NS(=O)(=O)c2cc(NC(=O)c3cccs3)ccc2N2CCCC2)cc1	ADAM17 inh 9.1 | ADAM10 counter inactive | ADAM17 confirm 11
COC(=O)c1cc(=O)cc(C(=O)OC)o1	ADAM17 inh 8.7 | ADAM10 counter inactive | ADAM17 confirm inactive
CC(C)(C)OC(=O)N(Cc1ccccc1)Cc1ccccc1OCc1cccc(NC(=O)C2CC2)c1	ADAM17 inh 9.5 | ADAM10 counter 20 | ADAM17 confirm 18
NC(=O)C1(N2CCCCC2)CCN(S(=O)(=O)c2ccccc2)CC1	none
CCC(C)NS(=O)(=O)c1ccc(S(=O)(=O)N(CC(=O)Nc2ccccc2)Cc2ccco2)cc1 (stereo unspecified)	ADAM17 inh 8.9 | ADAM10 counter 20.2 | ADAM17 confirm 11.0
